Test results taken from ChEMBL document CHEMBL2202977, “Optimization and structure-activity relationships of a series of potent inhibitors of methicillin-resistant Staphylococcus aureus (MRSA) pyruvate kinase as novel antimicrobial agents” (Bioorg Med Chem, 2012).
Values after ≈ are worked out from the molar mass of the structure shown.

What was measured:
Pyruvate kinase = target: T1, Pyruvate kinase (Staphylococcus aureus (strain MRSA252), UniProt Q6GG09); experiment: Inhibition of methicillin-resistant Staphylococcus aureus 252 pyruvate kinase by LDH assay; parameters: species or system Staphylococcus aureus subsp. aureus MRSA252
T1 sequence (Q6GG09 whole entry): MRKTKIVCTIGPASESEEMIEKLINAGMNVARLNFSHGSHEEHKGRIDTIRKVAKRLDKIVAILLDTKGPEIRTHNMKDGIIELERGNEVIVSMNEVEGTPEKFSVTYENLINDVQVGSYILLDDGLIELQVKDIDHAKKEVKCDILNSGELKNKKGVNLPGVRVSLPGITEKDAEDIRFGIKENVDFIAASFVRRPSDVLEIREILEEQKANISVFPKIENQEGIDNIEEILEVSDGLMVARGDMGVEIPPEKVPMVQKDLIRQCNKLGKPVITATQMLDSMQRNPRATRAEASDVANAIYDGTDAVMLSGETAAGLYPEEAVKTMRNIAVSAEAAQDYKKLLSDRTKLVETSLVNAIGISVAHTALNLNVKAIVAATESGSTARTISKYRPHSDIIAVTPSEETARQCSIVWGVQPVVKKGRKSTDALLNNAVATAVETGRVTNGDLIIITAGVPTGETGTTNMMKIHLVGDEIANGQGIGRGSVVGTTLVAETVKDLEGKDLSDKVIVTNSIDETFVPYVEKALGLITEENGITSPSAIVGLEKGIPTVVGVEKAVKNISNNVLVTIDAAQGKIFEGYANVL
Summary of the method: (§1)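 MRSA pyruvate kinase activity was measured by a previously described procedure. IC50 was calculated from triplicate 15-point titrations, or averaged over n such determinations. Where no IC50 was obtained, the value is % inhibition at the highest concentration tested.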

[1] = target: Pyruvate kinase PKLR (Homo sapiens) (UniProt P30613); experiment: Inhibition of human pyruvate kinase R at 10 uM by LDH assay
Summary of the method: (§2)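 Selected compounds were tested against mammalian PK isoforms M1, M2, R and L at the highest concentration, 10 µM. Results are given as percent inhibition.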

[2] = target: T2, Pyruvate kinase (Staphylococcus aureus (strain MRSA252)) (UniProt Q6GG09); experiment: Inhibition of methicillin-resistant Staphylococcus aureus 252 pyruvate kinase at 10 uM by LDH assay; conditions: Staphylococcus aureus subsp. aureus MRSA252; summary of the method: as §1
T2 sequence (whole entry): T1 sequence (Q6GG09 whole entry)

[3] = target: Pyruvate kinase PKLR (Homo sapiens) (UniProt P30613); experiment: Inhibition of human pyruvate kinase L at 10 uM by LDH assay; summary of the method: as §2
Staphylococcus aureus = experiment: Antimicrobial activity against Staphylococcus aureus RN4220 after 24 hrs broth microdilution method; assay type: functional
Summary of the method: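 MIC taken as the minimum concentration giving >98% growth inhibition of the named S. aureus strain (RN4220, ATCC 25923 or ATCC 29213). Values are single determinations or averages of n determinations. Vancomycin was run as control.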

[4] = target: Pyruvate kinase PKM (Homo sapiens) (UniProt P14618); experiment: Inhibition of human pyruvate kinase M1 at 10 uM by LDH assay; summary of the method: as §2
[5] = target: Pyruvate kinase PKM (Homo sapiens) (UniProt P14618); experiment: Inhibition of human pyruvate kinase M2 at 10 uM by LDH assay; summary of the method: as §2

Pyruvate kinase PKLR (Homo sapiens), sequence (P30613 whole entry, looked up, canonical isoform): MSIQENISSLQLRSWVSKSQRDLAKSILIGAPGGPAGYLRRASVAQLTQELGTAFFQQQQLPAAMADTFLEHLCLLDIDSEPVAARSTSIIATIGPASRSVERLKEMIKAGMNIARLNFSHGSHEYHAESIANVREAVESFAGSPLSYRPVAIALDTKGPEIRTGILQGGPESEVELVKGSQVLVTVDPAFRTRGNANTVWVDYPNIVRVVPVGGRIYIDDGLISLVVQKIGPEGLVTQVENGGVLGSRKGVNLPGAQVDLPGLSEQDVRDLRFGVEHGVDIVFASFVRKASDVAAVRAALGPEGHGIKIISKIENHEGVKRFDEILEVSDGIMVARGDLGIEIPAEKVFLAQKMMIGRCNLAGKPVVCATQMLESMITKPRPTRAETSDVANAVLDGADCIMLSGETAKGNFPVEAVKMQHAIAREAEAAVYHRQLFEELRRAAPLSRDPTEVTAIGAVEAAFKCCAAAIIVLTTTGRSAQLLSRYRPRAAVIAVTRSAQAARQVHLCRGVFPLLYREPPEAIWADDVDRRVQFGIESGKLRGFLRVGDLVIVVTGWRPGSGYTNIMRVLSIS
Pyruvate kinase PKM (Homo sapiens), sequence (P14618 2-531 limits assumed): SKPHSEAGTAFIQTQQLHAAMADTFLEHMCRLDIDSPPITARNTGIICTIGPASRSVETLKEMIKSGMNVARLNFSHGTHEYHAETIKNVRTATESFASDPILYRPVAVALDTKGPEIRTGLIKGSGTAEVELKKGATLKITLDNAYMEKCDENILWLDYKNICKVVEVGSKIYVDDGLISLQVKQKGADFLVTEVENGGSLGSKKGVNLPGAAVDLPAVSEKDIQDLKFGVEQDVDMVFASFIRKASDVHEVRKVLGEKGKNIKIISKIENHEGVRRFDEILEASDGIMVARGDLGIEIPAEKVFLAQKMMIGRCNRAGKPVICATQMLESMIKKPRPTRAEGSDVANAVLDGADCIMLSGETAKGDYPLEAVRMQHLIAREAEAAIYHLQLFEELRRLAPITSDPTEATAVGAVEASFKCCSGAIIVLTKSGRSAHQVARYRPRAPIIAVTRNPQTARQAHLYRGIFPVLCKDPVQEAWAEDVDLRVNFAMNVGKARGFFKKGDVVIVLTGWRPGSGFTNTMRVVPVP

SMILES	IC50 (Pyruvate kinase) [nM]	inhibition [1] [%]	inhibition [2] [%]	inhibition [3] [%]	MIC>98 (Staphylococcus aureus) [µg/mL]	inhibition [4] [%]	inhibition [5] [%]
CC(=NNC(=O)c1cc(Br)ccc1O)c1cc2cc(F)ccc2n1C (mixture of isomers)	165	-2.9	96.1	-2.3	3.3	-4.5	
CC(=NNC(=O)c1cc(Br)ccc1O)c1nc2ccccc2s1	224				>78		
C/C(=N\NC(=O)c1cc(Br)ccc1O)c1cc2ccccc2s1	286	12.5	96.4	7.3	>195	10.2	-1.1
COc1ccc(Br)cc1S(=O)(=O)N/N=C(\C)c1cc2c(F)c(F)ccc2[nH]1			11				
Cn1c(C=NNC(=O)c2cc(Br)ccc2O)cc2ccccc21 (mixture of isomers)	3090				>186		
C/C(=N\NC(=O)c1ccccc1O)c1cc2ccccc2[nH]1	8620				59 (≈ 201 µM)		
C/C(=N\NC(=O)c1ccccc1)c1cc2ccccc2[nH]1			28		>139		
C/C(=N\NC(=O)c1cc(Br)ccc1O)c1cc2cc(F)c(F)cc2[nH]1	20				>82		
C/C(=N\NC(=O)c1cc(Br)ccc1O)c1cc2ccccc2[nH]1	85	-8.7	98.1	-6.9	>186	4.6	4.3
O=C(N/N=C/c1cc2ccccc2[nH]1)c1cc(Br)ccc1O	863	-0.5	89.9	0.2	>179	-7.2	-1.4
C/C(=N\NC(=O)c1ccccn1)c1cc2ccccc2[nH]1			15		>139		
C/C(=N\OC(=O)c1cc(Br)ccc1O)c1cc2ccccc2n1C			34		>155		
CC(=NNC(=O)c1cc(Br)ccc1O)c1cc2cc(Br)ccc2n1C (mixture of isomers)	146	14.2		9.2	1.4	19.5	11.9
C/C(=N\NC(=O)c1cc(Br)cc(Br)c1O)c1cc2ccccc2[nH]1	74				64 (≈ 142 µM)		
COc1cc(O)c(C(=O)NN=C(C)c2cc3ccccc3n2C)cc1Br (mixture of isomers)	841				>167		
C/C(=N\NC(=O)c1cc(Br)ccc1O)c1cc2cc(F)ccc2[nH]1	49	-1.6	97	-0.5	>195	-4.6	0.4
CCC(=NNC(=O)c1cc(Br)ccc1O)c1cc2ccccc2n1C (mixture of isomers)	461	-1.9	99.1	2.7	5	-4.3	-1.5
COc1ccc(Br)cc1S(=O)(=O)N/N=C(\C)c1cc2ccccc2[nH]1			12				
C/C(=N\NC(=O)c1cc(Br)ccc1O)c1cc2cc(I)ccc2[nH]1	43				>64		
C/C(=N\NC(=O)c1cc(Br)ccc1O)c1nc2ccccc2[nH]1	91	-1.4	96.4	2.1	>187	7.6	6.7
C/C(=N\NC(=O)c1cc(Br)ccc1O)c1cc2cc(C(F)(F)F)ccc2[nH]1			46				
COc1ccc2[nH]c(/C(C)=N/NC(=O)c3cc(Br)ccc3O)cc2c1	178	5.2	89.3	3.9	>80	7.2	2.2
